Measurements as given in ChEMBL document CHEMBL1141973, “6'-Methylpyrido[3,4-b]norhomotropane: synthesis and outstanding potency in relation to the alpha4beta2 nicotinic receptor pharmacophore model” (Bioorg Med Chem Lett, 2005).

What was measured:
Assay type in all cases: cell-based
[1] = Dissociation constant for nicotinic acetylcholine receptor alpha4-beta2 of mouse M10 cells; n=3
Procedure, shortened: (§1)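 α4β2 receptor immunoisolated with mAb 270 from mouse fibroblast M10 cells. Competition binding against (−)-[³H]nicotine at 7 nM. Ki was obtained from IC50 by Cheng–Prusoff, Ki = IC50/(1 + [L]/KD), with KD 3.8 nM.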

[2] = biological target: T1, Neuronal acetylcholine receptor subunit alpha-7 (Homo sapiens, UniProt P36544); assay: Binding affinity for nicotinic acetylcholine receptor alpha 7 from human neuroblastoma SH-SY5Y cells; n=3
[3] = biological target: T1, Neuronal acetylcholine receptor subunit alpha-7; assay: Dissociation constant for nicotinic acetylcholine receptor alpha 7 from human neuroblastoma SH-SY5Y cells; n=3
[4] = Binding affinity for nicotinic acetylcholine receptor alpha4-beta2 from mouse M10 cells; n=3; procedure, shortened: as §1

T1 sequence (P36544 whole entry): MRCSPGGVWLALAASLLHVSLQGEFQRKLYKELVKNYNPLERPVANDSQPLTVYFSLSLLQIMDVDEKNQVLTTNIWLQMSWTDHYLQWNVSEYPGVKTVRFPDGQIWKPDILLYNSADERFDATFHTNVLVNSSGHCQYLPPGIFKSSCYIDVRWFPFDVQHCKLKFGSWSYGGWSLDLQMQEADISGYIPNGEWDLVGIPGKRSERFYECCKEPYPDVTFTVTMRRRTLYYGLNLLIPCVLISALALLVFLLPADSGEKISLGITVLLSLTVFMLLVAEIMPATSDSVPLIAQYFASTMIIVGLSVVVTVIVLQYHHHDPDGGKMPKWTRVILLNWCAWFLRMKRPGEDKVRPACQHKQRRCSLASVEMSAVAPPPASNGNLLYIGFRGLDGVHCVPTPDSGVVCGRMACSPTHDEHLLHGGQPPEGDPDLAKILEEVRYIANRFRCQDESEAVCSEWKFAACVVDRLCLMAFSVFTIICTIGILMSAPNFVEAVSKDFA

| SMILES | Kd [1] | Ki [2] | Kd [3] | Ki [4] |
| --- | --- | --- | --- | --- |
| c1cc2c(cn1)C1CCC(CC2)N1 (racemic) | 0.00308 µM | > 100 µM | 0.00106 µM | 1.3 nM |
| Cc1cc2c(cn1)C1CCC(CC2)N1 (racemic) | 0.00039 µM | ~1000 µM | 0.00106 µM | 0.39 nM |
| Clc1ccc(C2CC3CCC2N3)cn1 (racemic) [EPIBATIDINE] | 0.00308 µM |  | 0.00106 µM | 0.035 nM |
| c1cncc([C@@H]2CCCN2)c1 (racemic) [NORNICOTINE] |  | 138 µM | 0.00106 µM | 14 nM |
| CN1CCC[C@@H]1c1cccnc1 [R-NICOTINE] | 0.0038 µM |  |  | 2.5 nM |
